Test results taken from article PMC11969896 (Virology Journal, 2025).
“And” between values parts separate entries of the source, which are not always exact repeats. Equal values may be shown once.

Tests used:
[1] = test system: MNV^CW3; assay: MNV viral genome copies quantification; format: cell-based, murine norovirus; conditions: RAW264.7 cells, 40 μg/mL, 24 h
[2] = test system: MNV^CW3; assay: MNV plaque assay; format: cell-based, murine norovirus; conditions: RAW264.7 cells, 40 μg/mL, 24 h
Outline: (§1)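 Infected cells harvested at 24 hpi and frozen at −80 °C. RAW264.7 monolayers seeded at 1.8 × 10^6 cells/well; 16 h later, tenfold serial lysate dilutions applied for 1 h with rocking. Overlay of MEM, 10% FBS, 2 mM L-glutamine, 10 mM HEPES and 1% methylcellulose, incubated 2 days. Plaques stained with 0.2% crystal violet in 20% ethanol.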

[3] = test system: MNV^CW3; assay: MNV viral genome copies quantification; format: cell-based, murine norovirus; conditions: BV2 cells, 40 μg/mL (97 μM), 24 h treatment
[4] = test system: MNV^CW3; assay: Cell viability of MNV^CW3-infected RAW264.7 cells; format: cell-based, murine norovirus; conditions: RAW264.7 cells after MNV^CW3 infection, 24 h
[5] = test system: MNV^CR6; assay: MNV^CR6 replication in cell culture; format: cell-based, murine norovirus; conditions: BV2 and RAW264.7 cells
[6] = target: T1, MNV^CW3 RdRp (Norovirus, UniProt Q80J95); assay: RdRp inhibition assay; format: biochemical, murine norovirus
T1 sequence (Q80J95 1178-1687 limits assumed): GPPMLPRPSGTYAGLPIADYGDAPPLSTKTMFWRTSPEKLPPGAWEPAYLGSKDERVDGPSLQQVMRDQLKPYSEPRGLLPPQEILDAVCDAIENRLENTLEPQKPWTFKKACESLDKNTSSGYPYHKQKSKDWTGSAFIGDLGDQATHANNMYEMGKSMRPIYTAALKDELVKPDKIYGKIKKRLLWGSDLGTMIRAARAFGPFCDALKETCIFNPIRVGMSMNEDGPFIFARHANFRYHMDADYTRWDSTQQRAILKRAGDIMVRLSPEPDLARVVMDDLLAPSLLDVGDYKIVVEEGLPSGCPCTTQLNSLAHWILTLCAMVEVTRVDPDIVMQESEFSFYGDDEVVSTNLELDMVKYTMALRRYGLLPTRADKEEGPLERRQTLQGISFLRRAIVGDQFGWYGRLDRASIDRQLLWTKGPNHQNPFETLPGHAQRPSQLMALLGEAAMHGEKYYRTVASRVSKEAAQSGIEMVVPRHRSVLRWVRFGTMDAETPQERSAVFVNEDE
Outline: (§2)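 MNV^CW3 RdRp (GST-tagged) or HNV GII.4 Sydney/2006 RdRp (His-tagged) expressed in E. coli BL21(DE3) and affinity-purified. Enzyme preincubated with compound 10 min at 30 °C in 10 mM PBS pH 7.5, 2.5 mM MnCl2, 5 mM DTT. Poly(C) and GTP then added (final 2.8 μM enzyme, 40 μg/mL poly(C), 25 μM GTP), 30 min at 30 °C. EDTA stop; dsRNA by PicoGreen (ex 480/em 520 nm); normalized to 0.5% DMSO vehicle.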

[7] = Cytotoxicity; format: cell-based; conditions: mouse, BV2 cells
[8] = test system: MNV^CW3; assay: Cell viability-based anti-MNV screening in MNV^CW3-infected BV2 cells; set-up: species or system murine norovirus; conditions: MNV^CW3 infection, 40 μg/mL compound, 24 h, DMSO control about 2.7%
Outline: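 BV2 cells plated at 10,000/well 16–18 h before infection with MNV^CW3 at MOI 0.25 for 1 h. Medium then replaced with 40 μg/mL compound or DMSO vehicle. Viability read after 24 h as ATP level by luminescence kit. At least 3 biological repeats.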

[9] = target: T2, MNV RdRp (Norovirus, UniProt Q80J95); assay: Size-exclusion chromatography of MNV RdRp with or without compound; set-up: species or system murine norovirus; conditions: 60 μM compound
T2 sequence (Q80J95 1178-1687 limits assumed): T1 sequence (Q80J95 1178-1687 limits assumed)
Outline: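 Purified RdRp, with or without 60 μM compound, run on a Superose 6 10/300 GL gel-filtration column equilibrated in 20 mM Tris-HCl pH 8.0, 150 mM NaCl, at 0.4 mL/min.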

[10] = Cytotoxicity; format: cell-based; conditions: mouse, RAW264.7 cells
[11] = test system: MNV^CW3; assay: MNV plaque assay; format: cell-based, murine norovirus; conditions: BV2 cells, 97 μM, 24 h
Outline: as §1

[12] = target: T3, HNV RdRp (Norovirus Hu/GII.4/Sydney348/97O/AU, UniProt Q2N379); assay: RdRp inhibition assay; format: biochemical, human norovirus (G II 0.4/Sydney/2006)
T3 sequence (Q2N379 1-510): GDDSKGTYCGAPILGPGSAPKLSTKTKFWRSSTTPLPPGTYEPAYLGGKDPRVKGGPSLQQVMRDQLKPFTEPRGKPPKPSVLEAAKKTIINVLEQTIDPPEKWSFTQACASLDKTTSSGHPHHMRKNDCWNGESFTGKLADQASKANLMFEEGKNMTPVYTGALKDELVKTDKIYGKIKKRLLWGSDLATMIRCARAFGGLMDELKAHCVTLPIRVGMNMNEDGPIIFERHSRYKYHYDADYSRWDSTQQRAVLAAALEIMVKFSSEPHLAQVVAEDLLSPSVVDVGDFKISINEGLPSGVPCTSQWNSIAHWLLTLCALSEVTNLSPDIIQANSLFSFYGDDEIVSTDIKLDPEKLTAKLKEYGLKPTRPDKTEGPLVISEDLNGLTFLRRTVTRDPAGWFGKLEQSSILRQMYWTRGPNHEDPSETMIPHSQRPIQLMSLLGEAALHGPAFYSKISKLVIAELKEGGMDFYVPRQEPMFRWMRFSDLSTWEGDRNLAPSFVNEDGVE
Outline: as §2

For C[C@@]1(O)[C@H](O)[C@@H](CO)O[C@H]1n1ccc(N)nc1=O [Compound 2CMC, 2′-C-methyl-cytidine, reference compound], the “MNV^CW3 genome copy number” value [1] was “decreased” and the “MNV^CW3 viral titers” value [2] was “decreased”.
With N#Cc1c(-c2ccccc2O)nc(SCC(=O)Nc2cc(F)cc(F)c2)[nH]c1=O [Co-29, 2-((5-cyano-4-(2-hydroxyphenyl)-6-oxo-1,6-dihydropyrimidin-2-yl)thio)-N-(3,5-difluorophenyl)acetamide] the “decrease of MNV^CW3 RNA level vs DMSO vehicle control” value [3] was “more than 2 Log10-fold”, the “MNV^CW3 genome copy number” value [1] was “decreased” and the “concentration of maximum effectiveness (cell viability)” value [4] was 40 µg/mL. For the same compound, the “cell viability after MNV^CR6 infection” value [5] was “increased cell viability”, the “MNV^CR6 plaque numbers” value ([5]; 97 μM) was “decreased plaque numbers” and the “MNV^CR6 viral genome copies” value ([5]; 97 μM (40 μg/mL)) was “low levels of viral genome copies”. For the same compound, the IC50 [6] was 32 µM, the “inhibition of MNV^CW3 RdRp” value ([6]; 35 μM RdRp in the reaction system, vs vehicle (0.5% DMSO), 4 μL of 100 μM compound (4 μM Co-29 final)) was over 75% and the CC50 [7] was ~52.2 µg/mL and ~126 µM. For the same compound, the “cell viability (ratio of live cells)” value [8] was 36.9%, the “main SEC peak formed by the protein when compound added (aggregation check)” value [9] was “did not change” and the CC50 [10] was 105 µM. The “formation of MNV^CW3 plaques (viral titer)” value [11] was “dramatically inhibited”, the “MNV^CW3 viral titers” value [2] was “decreased” and the IC50 [12] was 36.6 µM. For the same compound, the “inhibition of HNV RdRp” value ([12]; same assay, normalized to DMSO vehicle control) was “more than 70%”.
